Only some compounds are listed: those with a hit (about 1.9% of all), similar ones and a draw of the others.
Hck-Nef inh = inhibitors of Nef-activated human Hck kinase, primary screen, biochemical, Z-Lyte FRET, 384-well, Hck-YEEI; Recombinant Hck-YEEI plus Nef, Z-Lyte FRET kinase assay; inhibition, % at 20 µM; hit rate 0.68% among 220,000; AID 463187, 2010;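 active = Hck-Nef kinase inhibition above about 50%, limit read from the data; inactive = inhibition below that limit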;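 also: 0% = DMSO with Hck plus Nef and 100% = Hck alone without Nef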
Target sequence (P08631 whole entry, looked up): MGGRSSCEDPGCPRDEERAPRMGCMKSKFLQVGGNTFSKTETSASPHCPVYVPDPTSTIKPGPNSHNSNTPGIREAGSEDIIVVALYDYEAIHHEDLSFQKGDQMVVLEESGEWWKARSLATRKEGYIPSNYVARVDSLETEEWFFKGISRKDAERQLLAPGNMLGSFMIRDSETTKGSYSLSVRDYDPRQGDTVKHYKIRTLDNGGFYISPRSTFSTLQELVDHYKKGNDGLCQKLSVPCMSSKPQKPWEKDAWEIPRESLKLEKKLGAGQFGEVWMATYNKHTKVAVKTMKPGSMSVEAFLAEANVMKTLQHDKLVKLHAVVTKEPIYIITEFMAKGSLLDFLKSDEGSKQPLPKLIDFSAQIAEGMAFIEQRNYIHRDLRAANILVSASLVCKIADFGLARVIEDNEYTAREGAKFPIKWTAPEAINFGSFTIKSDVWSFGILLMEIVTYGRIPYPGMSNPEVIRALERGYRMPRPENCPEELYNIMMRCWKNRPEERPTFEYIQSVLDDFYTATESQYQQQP
Runt-CBFb FRET = inhibitors of RUNX1 Runt–CBFb binding, primary screen, biochemical, FRET, Cerulean-Runt, Venus-CBFb, uHTS; Runt-related transcription factor 1 (Homo sapiens) + Core-binding factor subunit beta …; Cerulean-Runt/Venus-CBFb FRET ratio 530/480, 1 h; inhibition, % at 20 µM; hit rate 0.46% among 220,000;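 active = inhibition over about 50% at 20 µM in the single-dose screen, limit read from the data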;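 also: 0% = DMSO wells and 100% = excess unlabeled CBFb competitor control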
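Assay system: Cerulean-Runt domain fusion protein, energy donor; Signal: fluorescence energy transfer, 422 nm excitation, 530/480 nm emission; Timing: 1 h compound exposure, room temperature; Control set: unlabeled CBFb; Medium: Tris buffer pH 7.5 with salts and BSA; Compound: single test concentration of 20 µM, 1% DMSO final; Probe or stimulus: Venus-CBFb 100 nM.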
Runt-SMMHC FRET = inhibitors of RUNX1 Runt–CBFb-SMMHC binding, primary screen, biochemical, FRET, Cerulean-Runt, Venus-CBFb-SMMHC, uHTS. Cerulean-Runt/Venus-CBFb-SMMHC FRET ratio 530/480, 1 h. Runt-related transcription factor 1 (Homo sapiens) + Core-binding factor subunit beta …. inhibition, % at 20 µM. hit rate 0.74% among 220,000. AID 1434, 2008;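 active = mean inhibition across duplicate retests at 20 µM reaching about 50%, limit read from the data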;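 also: 0% = DMSO wells and 100% = wells with excess untagged CBFb-SMMHC; inhibitors lower the FRET ratio by blocking Runt binding to CBFb-SMMHC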
RanGTP-Imp inh = inhibitors of RanGTP-importin-beta interaction, primary screen, biochemical, FRET, CFP-Ran, YFP-importin-beta, homogeneous; Ran GTPase (GTP-bound) - importin-beta complex; cell-free CFP-Ran/YFP-importin-beta FRET ratio; inhibition, % (concentration not given with the values); hit rate 1.1% among 300,000; AID 2216, 2009;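 active = more than half of the replicate wells show a fall in the fluorescence ratio signal beyond about 16%, limit read from the data, passing the limit was not always enough; inconclusive = exactly half of the replicate wells pass the set limit; inactive = fewer than half of replicates pass the limit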;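 also: 0% = DMSO wells and 100% = Ran loaded with GDP instead of GTP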
* hit, by the source's call; ? = inconclusive; . = no result given.

SMILES	Hck-Nef inh	Runt-CBFb FRET	Runt-SMMHC FRET	RanGTP-Imp inh
O=C(Nc1nc2cc3c(cc2s1)OCO3)C1=COCCO1	-8	-2	-1	2
O=C(NCCN1CCOCC1)c1c(O)nc2ccccn2c1=O	.	.	.	3
O=C(O)CCN1C(=O)C2C3CC(C2C1=O)C1C(c2ccccc2)c2sc(=O)[nH]c2SC31 (stereo unspecified)	9	12	-1	21*
O=C(Nc1ccccc1F)C1COc2ccccc2O1 (stereo unspecified)	.	.	.	-1
CCN(CC)C(=O)COc1ccc2c3c(c(=O)oc2c1C)CCCC3	.	.	.	-4
Cc1cccn2c(=O)c3cc(C(=O)NC4CCCC4)c(=N)n(C4CCCCC4)c3nc12	.	.	.	175*
O=c1[nH]c(CN2CCN(c3ccc(O)cc3)CC2)nc2scc(-c3ccc(Cl)cc3)c12	31	34	19	-2
Cn1c(=N)c(S(=O)(=O)c2ccc(Cl)cc2)cc2c(=O)n3ccccc3nc21	2	.	.	.
NC(=S)c1cc2cc(Br)ccc2oc1=O	-1	.	-7	3
CC(OC(=O)CCC1CCCC1)C(=O)Nc1ccccc1[N+](=O)[O-] (stereo unspecified)	.	.	.	-5
CC1(C)CC(=O)C2=C(C1)NC(=O)NC2c1ccccc1 (stereo unspecified)	8	4	12	-2
COc1ccc2nccc(/C=C/c3ccnc4ccc(OC)cc34)c2c1	-59	0	82*	61*
Oc1ccc2ccccc2c1/C=N/Nc1ccccc1	3	8	10	-4
COc1ccc(Cn2c(=N)c(C(=O)NCC3CCCO3)cc3c(=O)n4ccccc4nc32)cc1 (stereo unspecified)	.	.	.	23*
N=c1c(C(=O)NCc2ccc(F)cc2)cc2c(=O)n3ccccc3nc2n1CC1CCCO1 (stereo unspecified)	145*	10	60*	199*
CC(=NCc1ccco1)c1c(C)[nH]n(-c2nc3ccccc3s2)c1=O	10	-2	-1	?
CCN(CC)c1ccc2cc(-c3nnc(-c4ccc(Br)cc4)o3)c(=O)oc2c1	-4	.	.	.
C=CCOc1ccc(Br)cc1CNC(C)(C)C	19	-2	-3	0
Cc1ccc(NC(=O)CN2C(=O)/C(=C3\SC(=S)N(C4CCS(=O)(=O)C4)C3=O)c3ccccc32)cc1 (stereo unspecified)	97*	11	8	.
CC1CCCCN1CCCNc1ccc(C(CC(N)=O)NC(=O)Cc2cccc3ccccc23)cc1[N+](=O)[O-] (stereo unspecified)	.	.	.	30*
CCN(CC)c1ccc(/C=N\NC(N)=O)cc1	2	2	29	-5
NS(=O)(=O)c1ccc(NC(=S)N2CCN(c3ccccc3Cl)CC2)cc1	0	1	4	3
CC(OC(=O)c1cc2c(ccc3ccccc32)oc1=O)c1nc2ccccc2s1 (stereo unspecified)	5	39	93*	49*
CCCN(CC(=O)Nc1ccccc1C)C(=O)CCl	16	0	-5	2
Cc1ccc(Cn2c(=N)c(C(=O)NCC3CCCO3)cc3c(=O)n4ccccc4nc32)cc1 (stereo unspecified)	.	.	.	161*
SMILES	Hck-Nef inh	Runt-CBFb FRET	Runt-SMMHC FRET	RanGTP-Imp inh
COc1cc(-c2nnc(CSc3nnc(Nc4ccc(Oc5ccccc5)cc4)s3)o2)cc(OC)c1OC	-2	-6	4	0
CCCc1cc(-c2[nH]ncc2-c2ccc(C(=O)OCC)o2)c(O)cc1O	32	3	-2	5
CCOC(=O)C1=C(c2ccccc2)OC(N)=C(C#N)C1c1ccc(Cl)s1 (stereo unspecified)	0	0	10	8
COc1cc(/C=C(\NC(=O)c2cc(OC)c(OC)c(OC)c2)C(=O)NC(C(=O)O)c2ccccc2)cc(OC)c1OC (stereo unspecified)	.	.	.	4
COc1ccc(N2CSC3=C(C#N)C(c4cccc(OC)c4OC)CC(=O)N3C2)cc1 (stereo unspecified)	0	15	33	2
CCC(C)(C)n1nnnc1C(c1cc2cc3c(cc2[nH]c1=O)OCO3)N1CCN(C)CC1 (stereo unspecified)	4	40	66*	3
O=C(Nc1cccc(C(F)(F)F)c1)c1cc2c(s1)-c1ccccc1OC2	13	45	87*	41*
CCOC(=O)c1ccc(-c2ccc(/C=N/NC(=O)c3cncc(Br)c3)o2)cc1	9	-6	-54	-4
CC(C)(C)c1ccc(OCCC(=O)Nc2cccc(S(=O)(=O)N3CCCCC3)c2)cc1	-76	-2	0	5
CN(C(=O)CCN1C(=O)c2ccccc2C1=O)c1ccccc1	.	.	.	1
COc1cccc(C(=O)CN2C(=O)C(C)(C)Oc3ccc(C(=O)N4CCCCCC4)cc32)c1	-3	-6	-5	-4
Cc1ccc(C2c3sc(=O)[nH]c3SC3C4CC(C5C(=O)N(C(C)C(=O)O)C(=O)C45)C23)cc1 (stereo unspecified)	5	27	4	58*
Cc1ccc(Cn2c(=N)c(C(=O)NCC3CCCO3)cc3c(=O)n4cccc(C)c4nc32)cc1 (stereo unspecified)	.	.	.	-3
Cc1cc(/C=N/NC(=O)Cn2c3ccccc3c(=O)c3ccccc32)c(C)n1-c1ccc(Cl)cc1	35	101*	.	.
COC(=O)c1c(N(S(C)(=O)=O)S(C)(=O)=O)sc2c1CCN(c1ncc(C(F)(F)F)cc1Cl)C2	1	65*	79*	2
CC(C)(C)c1csc(NC(=O)c2cccnc2)n1	.	.	.	36*
COc1ccc(CCNC(=O)c2cc3c(=O)n4ccccc4nc3n(CCCN3CCOCC3)c2=N)cc1OC	.	.	.	16*
O=C(O)c1ccc(-c2ccc(/C=C3\NC(=O)N(Cc4ccc(Cl)cc4)C3=O)o2)cc1	18	98*	84*	.
COc1cc2c(C(=O)N3CCN(c4ccccc4F)CC3)cn(C)c(=O)c2cc1OC	3	1	4	0
N#C/C(=C\c1c(N2CCCCCC2)nc2ccccn2c1=O)C(=O)NC1CCS(=O)(=O)C1 (stereo unspecified)	6	4	82*	0
Cc1ccc2nc3c(cc(C(=O)NC4CCCC4)c(=N)n3CCCn3ccnc3)c(=O)n2c1	110*	.	.	156*
CC(=O)c1sc2nc(-c3cccs3)ccc2c1N	1	28	83*	-38
N=c1c(S(=O)(=O)c2ccc(Cl)cc2)cc2c(=O)n3ccccc3nc2n1C1CCCC1	.	.	.	132*
CC(=O)N1c2ccc(S(=O)(=O)N(C)c3cc(C)ccc3C)cc2CC1C (stereo unspecified)	.	.	.	-1
O=C(/C=C/Nc1nccs1)C(F)(F)Cl	-1	45	71*	-4
COc1cc(CN2CCN(CCCc3ccccc3)CC2CCO)cc(OC)c1 (stereo unspecified)	.	.	.	27*
Oc1ccc2nnc3c(Br)cnn3c2c1	.	.	.	53*

Screens (PubChem BioAssay)
